From ChEMBL document CHEMBL3352498, “Membrane active phenylalanine conjugated lipophilic norspermidine derivatives with selective antibacterial activity” (J Med Chem, 2014) come the findings set out here.

Each structure is given as a SMILES string. Calls of active or inactive are those of the source. No cut-off for these calls is given here.

One data set deals with Klebsiella pneumoniae. The experiment in a line: Antimicrobial activity against beta-lactam-resistant Klebsiella pneumoniae ATCC 700603 after 24 hrs by broth microdilution method. Type of data set: functional. The settings on record: ATCC 700603, 24 h. A digest of the protocol:
(§1)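 Broth microdilution per CLSI, 24 h at 37 °C. Inoculum is a 6 h 37 °C culture diluted to ~10^5 CFU/mL (yeast–dextrose broth for MRSA and K. pneumoniae). 50 μL of 2-fold dilutions in water plus 150 μL bacteria. Read by OD600, triplicates, run at least twice. MIC is taken from a sigmoidal fit as the point where OD equals the bacteria-free control.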

In data set [1] the test system is Staphylococcus aureus. Briefly: Antimicrobial activity against Staphylococcus aureus MTCC 737 assessed as leakage of K+ at 12 times MIC using PBFI-AM by fluorescence spectroscopy. Type of data set: functional, organism-based.
Data set [2] has as its system Staphylococcus aureus. Briefly: Antimicrobial activity against Staphylococcus aureus MTCC 737 at sub-MIC measured after 20 passages by broth microdilution method. Type of data set: functional, organism-based. In general terms: Broth dilution looks for growth in wells or tubes with falling amounts of substance.
The test system of data set [3] is Escherichia coli. The experiment in a line: Antimicrobial activity against Escherichia coli MTCC 443 after 24 hrs by broth microdilution method. Type of data set: functional. The settings on record: MTCC 443, 24 h. An outline of the steps: (§2)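 Broth microdilution per CLSI: 6 h cultures (37 °C) diluted to ~10^5 CFU/mL; 2-fold serial dilutions in sterile water added to bacteria; 24 h at 37 °C; OD600 read. Triplicates, experiment done at least twice; mean OD vs concentration fitted sigmoidally, MIC taken where OD matched the no-bacteria control. E. coli grown in LB broth, S. aureus in yeast–dextrose broth.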

For data set [4], the system named is Staphylococcus aureus. Briefly: Antimicrobial activity against Staphylococcus aureus MTCC 737 after 24 hrs by broth microdilution method. Type of data set: functional. The conditions noted are these: MTCC 737, 24 h. An outline of the steps:
as §2

Data set [5] relates to Escherichia coli. Briefly: Antimicrobial activity against Escherichia coli MTCC 443 assessed as leakage of K+ at 12 times MIC using PBFI-AM by fluorescence spectroscopy. Type of data set: functional, organism-based.
For data set [6], the system named is Staphylococcus aureus. The experiment in a line: Bactericidal activity against Staphylococcus aureus MTCC 737 assessed as log reduction in CFU/ml at 6 times MIC by time-kill assay relative to control. Type of data set: functional.
Data set [7] relates to Staphylococcus aureus. The experiment in a line: Ratio of MIC for Staphylococcus aureus MTCC 737 after 4 hrs in presence of 50% human serum to MIC for Staphylococcus aureus MTCC 737 after 4 hrs. Type of data set: functional. A digest of the protocol:
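Compound mixed 1:1 with human serum (50% serum) and held at 37 °C; at 0, 2 and 4 h the mixture was serially 2-fold diluted in 0.9% saline. Activity against S. aureus then tested in triplicate by the standard broth microdilution MIC protocol.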

Data set [8] relates to Staphylococcus aureus. The experiment in a line: Antimicrobial activity against Staphylococcus aureus MTCC 737 assessed as increase in MIC measured after 20 passages by broth microdilution method relative to control. Type of data set: functional.
The test system of data set [9] is Staphylococcus aureus. The experiment in a line: Antimicrobial activity against Staphylococcus aureus MTCC 737 after 2 hrs by broth microdilution method in presence of 50% human plasma. Type of data set: functional, organism-based. A digest of the protocol:
(§3)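 Compound mixed 1:1 with fresh human plasma (50% plasma) and held at 37 °C; at 0, 2, 4, 6, 12 and 24 h aliquots were diluted 2-fold in 0.9% saline.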

Data set [10] has as its system Staphylococcus aureus. Briefly: Antimicrobial activity against Staphylococcus aureus MTCC 737 assessed as membrane permeabilization at 12 times MIC by propidium iodide staining method. Type of data set: functional, organism-based.
In data set [11] the test system is Staphylococcus aureus. The experiment in a line: Antimicrobial activity against methicillin-resistant Staphylococcus aureus ATCC 33591 after 24 hrs by broth microdilution method. Type of data set: functional. The conditions noted are these: ATCC 33591, 24 h. A digest of the protocol:
as §1

The test system of data set [12] is Escherichia coli. Briefly: Antimicrobial activity against Escherichia coli MTCC 443 assessed as membrane permeabilization at 12 times MIC by propidium iodide staining method. Type of data set: functional, organism-based.
Data set [13] concerns Enterococcus faecium. The experiment in a line: Antimicrobial activity against vancomycin-resistant Enterococcus faecium ATCC 51559 after 24 hrs by broth microdilution method. Type of data set: functional. The settings on record: ATCC 51559, 24 h. A digest of the protocol:
as §1

Data set [14] is described as follows: Cytotoxicity against mouse RAW264.7 cells at 16 ug/ml after 1 hr by MTT assay. Type of data set: cell-based. The settings on record: raw264.7, 1 h. An outline of the steps:
(§4)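 RAW 264.7 cells grown in DMEM with 10% FBS to ~70–80% confluency, exposed to serially diluted compound 1 h at 37 °C, 5% CO2; untreated and Triton X-100 controls. MTT (5 mg/mL) 4 h, formazan dissolved in DMSO, OD 570 nm; viability normalised to controls, triplicates, sigmoidal fit for 50% viability.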

In data set [15] the test system is Staphylococcus aureus. The experiment in a line: Bactericidal activity against Staphylococcus aureus MTCC 737 assessed as log reduction in CFU/ml at 6 times MIC at 15 mins by time-kill assay relative to control. Type of data set: functional.
Data set [16] is described as follows: Hemolytic activity in human erythrocytes after 1 hr by spectrophotometry. Type of data set: ADME, cell-based, Erythrocyte. An outline of the steps:
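Fresh heparinised human erythrocytes suspended to 5 vol % in PBS pH 7.4, mixed with serially diluted compound, 1 h at 37 °C; no-compound and 1 vol % Triton X-100 controls. Supernatant A540 after centrifugation gave % hemolysis; triplicates averaged, sigmoidal fit gave HC50.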

The test system of data set [17] is Escherichia coli. Briefly: Antimicrobial activity against Escherichia coli MTCC 443 assessed as increase in MIC measured after 30 passages by broth microdilution method relative to control. Type of data set: functional.
Data set [18] is described as follows: Cytotoxicity against mouse RAW264.7 cells after 1 hr by MTT assay. Type of data set: cell-based. The settings on record: raw264.7, 1 h. A digest of the protocol:
as §4
(In general: Tetrazolium assays rely on reduction of a dye to a coloured formazan, in cell work by metabolically active cells.)

The subject of data set [19] is Staphylococcus aureus. Briefly: Antimicrobial activity against Staphylococcus aureus MTCC 737 after 4 hrs by broth microdilution method in presence of 50% human plasma. Type of data set: functional, organism-based. A digest of the protocol:
as §3

Data set [20] in a line: Critical micelle concentration of the compound. Type of data set: ADME. An outline of the steps:
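Static light scattering at 90° (excitation and emission 400 nm) on compound dissolved at 500 μg/mL in yeast–dextrose broth at room temperature, measured over successive dilutions; cmc taken from the inflection point where intensity rises steeply then falls after a local maximum.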

Data set [21] deals with Enterococcus faecium. The experiment in a line: Antimicrobial activity against Enterococcus faecium ATCC 19634 after 24 hrs by broth microdilution method. Type of data set: functional. The conditions noted are these: ATCC 19634, 24 h.
Data set [22] relates to Escherichia coli. Briefly: Antimicrobial activity against Escherichia coli MTCC 443 at sub-MIC measured after 30 passages by broth microdilution method. Type of data set: functional, organism-based.
In data set [23] the test system is Staphylococcus aureus. The experiment in a line: Antimicrobial activity against Staphylococcus aureus MTCC 737 assessed as membrane depolarization at 12 times MIC using DiSC3 by fluorescence spectroscopy. Type of data set: functional, organism-based. An outline of the steps:
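Mid-log S. aureus washed and resuspended in 5 mM HEPES, 5 mM glucose, 100 mM KCl (1:1:1); 2 μM DiSC3(5) added, 20 min preincubation.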

On to `CCCCCCCCCCCC(=O)N(CCCNC(=O)[C@H](N)Cc1ccccc1)CCCNC(=O)[C@H](N)Cc1ccccc1.O=C(O)C(F)(F)F.O=C(O)C(F)(F)F`, for which the MIC was 6.5 mg/L against Klebsiella pneumoniae; 10 mg/L against Escherichia coli [3]; 3.5 mg/L against Staphylococcus aureus [4]; 4.2 mg/L in the data set on Staphylococcus aureus [11]; 2.4 mg/L against Enterococcus faecium [13]; 2.8 mg/L with Enterococcus faecium [21]. For the same compound, the result in the data set on Staphylococcus aureus [1], in the data set with Staphylococcus aureus [2], with Escherichia coli [5], in the data set with Staphylococcus aureus [9], in the data set with Staphylococcus aureus [10] and in the data set with Escherichia coli [12] was Active. Besides, the outcome in the data set on Staphylococcus aureus [19], in the data set with Escherichia coli [22] and in the data set on Staphylococcus aureus [23] was Active. In addition, the FC in the data set with Staphylococcus aureus [6] and with Staphylococcus aureus [15] was 3 in each case. The figures for the “fold change (FC)” value with Staphylococcus aureus [7], in the data set with Staphylococcus aureus [8] and in the data set on Escherichia coli [17] were 2, 800 and 250, respectively. In addition, the Activity result in data set [14] and in data set [18] was “Non-toxic” throughout. In [16], this compound yielded an HC50 at 1 h of 209 µg/mL. In data set [20], the CMC is 40 µg/mL.

What is called MIC is the lowest concentration found to suppress growth. A lower MIC goes with greater potency. By HC50 is commonly meant the concentration giving 50% haemolysis. Lower therefore signals more damage to red cells.
